Published values from different studies.
Protocols differ between the studies behind these lines.
Medium: plasma

With `CCCC[C@@H]1NC(=O)[C@H](Cc2ccc(O)cc2)NC(=O)[C@@H]2CCCN2C(=O)[C@H](CC(=O)O)NC(=O)[C@H](C)NC(=O)[C@H](Cc2ccccc2)NC(=O)[C@@H]2CSCCC(=O)N3CN(CN(C3)C(=O)CCSC[C@@H](C(=O)N[C@@H](C)C(N)=O)NC1=O)C(=O)CCSC[C@H](NC(C)=O)C(=O)N[C@@H](CC(C)(C)C)C(=O)N1CCC[C@H]1C(=O)N[C@@H](CCC(=O)O)C(=O)N[C@H](CCCCNC(=O)CCc1cn(CCOCCOCCOCCOCCOCCOCCOCCOCCOCCOCCNC(=O)c3cc(C(=O)NCCOCCOCCOCCOCCOCCOCCOCCOCCOCCOCCn4cc(CCC(=O)NCCCC[C@H]5NC(=O)[C@H](CCC(=O)O)NC(=O)[C@@H]6CCCN6C(=O)[C@H](CC(C)(C)C)NC(=O)[C@@H](NC(C)=O)CSCCC(=O)N6CN7CN(C6)C(=O)CCSC[C@H](NC(=O)[C@H](Cc6ccc(O)cc6)NC(=O)[C@@H]6CCCN6C5=O)C(=O)N[C@@H](Cc5ccccc5)C(=O)N[C@@H](C)C(=O)N[C@@H](CC(=O)O)C(=O)N5CCC[C@H]5C(=O)N[C@@H](Cc5ccc(O)cc5)C(=O)N[C@@H](CCCC)C(=O)N[C@H](C(=O)N[C@@H](C)C(N)=O)CSCCC7=O)nn4)cc(C(=O)NCCOCCOCCOCCOCCOCCOCCOCCOCCOCCOCCn4cc(CCC(=O)N[C@H]5CSCCC(=O)N6CN7CN(C6)C(=O)CCSC[C@H](NC(=O)[C@@H](CC(=O)O)NC(=O)[C@H](Cc6cccc8ccccc68)NC(=O)[C@@H]6CCCN6C5=O)C(=O)N[C@@H](CCSC)C(=O)N[C@@H](CCCCNC(=N)N)C(=O)N[C@@H](CC(=O)O)C(=O)N[C@@H](Cc5c[nH]c6ccccc56)C(=O)N[C@@H](CO)C(=O)N[C@@H]([C@@H](C)O)C(=O)N5CCC[C@H]5C(=O)N5C[C@H](O)C[C@H]5C(=O)N[C@@H](Cc5c[nH]c6ccccc56)C(=O)N[C@H](C(N)=O)CSCCC7=O)nn4)c3)nn1)C(=O)N1CCC[C@H]1C(=O)N[C@@H](Cc1ccc(O)cc1)C(=O)N2` the clearance was 0.552 L/h/kg (rat; intravenous; 2 mg/kg).
The CL/F of `C#Cc1cccc(Nc2ncnc3cc(OCCOC)c(OCCOC)cc23)c1` is reported as 1.32 L/h/kg (male Sprague-Dawley rat; oral; 12 mg/kg; single dose).
The clearance of `Cl.Clc1ccc2c(c1)nc(N1CCNCC1)n2Cc1ccccc1` is reported as 8.64 L/h/kg (rat; intravenous; 1 mg/kg).
`Cc1c(-c2ccccc2)cccc1N1C(=O)c2cc(CN[C@H](C(=O)O)C(C)O)c(OCc3cccc(C#N)c3)cc2C1=O` (stereo partly drawn) gave a clearance of 0.34 L/h/kg (Sprague-Dawley rat; intravenous; 5 mg/kg).
The clearance of `CCOC(=O)[C@@]12C[C@@H]1[C@@H](n1ccc3c(NC)nc(C#Cc4ccc(Cl)s4)nc31)[C@H](O)[C@@H]2O` is reported as 18.1 L/h/kg (male Sprague-Dawley rat; intravenous; 0.5 mg/kg).
For `O=C(c1cc(Cc2n[nH]c(=O)c3ccccc23)ccc1F)N1CCN(C(=O)C2CC2)CC1`, the clearance was 2.22 mL/min (female Sprague-Dawley rat; intravenous).
`COCCOC(=O)C1=C(C)NC(C)=C(C(=O)OC(C)C)C1c1cccc([N+](=O)[O-])c1` (stereo not drawn) gave a clearance of 0.0015 L/h/kg (male Sprague-Dawley rat; intravenous; 3 mg/kg).
For `Oc1c(Br)cc(Cl)c2cccnc12`, the CL/F was 1.9 L/h/kg (Sprague-Dawley rat; subcutaneous; 10 mg/kg).
`CC[C@H](C)[C@H](NC(=O)[C@H](Cc1ccccc1)NC(=O)[C@H](CCC(=O)O)NC(=O)[C@H](CCCNC(=N)N)NC(=O)[C@H](C)NC(=O)[C@H](C)NC(=O)[C@H](CCC(N)=O)NC(=O)[C@H](CCC(=O)O)NC(=O)[C@H](CCC(=O)O)NC(=O)[C@H](CC(C)C)NC(=O)[C@H](Cc1ccc(O)cc1)NC(=O)[C@H](CO)NC(=O)[C@H](CO)NC(=O)[C@@H](NC(=O)[C@H](CC(=O)O)NC(=O)[C@H](CO)NC(=O)[C@@H](NC(=O)[C@H](Cc1ccccc1)NC(=O)[C@@H](NC(=O)CNC(=O)[C@H](CCC(=O)O)NC(=O)[C@H](C)NC(=O)CCc1c[nH]cn1)[C@@H](C)O)[C@@H](C)O)C(C)C)C(=O)N[C@@H](C)C(=O)N[C@@H](Cc1c[nH]c2ccccc12)C(=O)N[C@@H](CC(C)C)C(=O)N[C@H](C(=O)N[C@@H](CCCNC(=N)N)C(=O)NCC(=O)N[C@@H](CCCNC(=N)N)C(=O)N[C@@H](CCCCNC(=O)COCCOCCNC(=O)COCCOCCNC(=O)CC[C@H](NC(=O)CCCCCCCCCCCCCCCCC(=O)O)C(=O)O)C(=O)O)C(C)C` gave a CL/F of 0.00867 L/h/kg (rat; subcutaneous; 20 nmol/kg).
For `O=C(Nc1cc(F)c(F)c(F)c1)c1ccc(F)c(S(=O)(=O)NCc2cccc(B(O)O)c2)c1`, the clearance was 8.19 L/h/kg (male Sprague-Dawley rat; intravenous; 2 mg/kg).
For `COc1ccc(C(C)=O)c(O)c1`, the CL/F was 2.65 L/h/kg (male Sprague-Dawley rat; oral; 100 mg/kg).
`COc1ccc2c(Cc3ccccc3F)c3n(c(=O)c2c1OC)CCc1cc2c(cc1-3)OCO2` gave a clearance of 0.22 L/h/kg (rat; intravenous; 5 mg/kg).
